Experiment [1] deals with T1, Phospholipase A2 (Homo sapiens, UniProt P04054). Description: Apparent inhibition of human pancreatic recombinant 1B PLA2 expressed in Escherichia coli assessed as hydrolysis rate of 1,2-dimyristoyl-sn-3-glycerophosphocholine vesicles in presence of cholate.
Target sequence in this assay (P04054 23-148 limits assumed): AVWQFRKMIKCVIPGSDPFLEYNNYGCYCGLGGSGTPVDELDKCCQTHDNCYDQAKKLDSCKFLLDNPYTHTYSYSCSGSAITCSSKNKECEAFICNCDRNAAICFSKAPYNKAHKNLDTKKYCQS
Experiment [2] has as its target T1, Phospholipase A2. Kind of experiment: Reduction in human pancreatic recombinant 1B PLA2 activity expressed in Escherichia coli assessed as hydrolysis of cholate-activated 1,2-dimyristoyl-sn-3-glycerophosphocholine vesicles.
Target sequence in this assay (P04054 23-148 limits assumed): as above
In experiment [3] the target is T1, Phospholipase A2. Kind of experiment: Increase in human pancreatic recombinant 1B PLA2 activity expressed in Escherichia coli assessed as hydrolysis rate of 1,2-dimyristoyl-sn-3-glycerophosphocholine vesicles in absence of cholate. In short, it runs like this: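 pH-stat titration of hydrolysis of sonicated 1 mM DMPC vesicles, started with 2 to 10 pM hPLA2, titrated with 1 mM 2-aminopropanediol base. Buffer was 5 mM CaCl2, 1 mM NaCl, 0.1 mM EDTA, pH 8.0, 24 ± 0.1 °C, under nitrogen. Test compound was present at 0.03 or 0.007 MF.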
Target sequence in this assay (P04054 23-148 limits assumed): as above

The target of experiment [4] is T1, Phospholipase A2. Description: Binding affinity to human pancreatic recombinant 1B PLA2 expressed in Escherichia coli at 100 uM by saturation transfer difference NMR spectroscopy.
Target sequence in this assay (P04054 23-148 limits assumed): as above
The species entered for a further experiment is Sus scrofa. Description: Binding affinity to pig PLA2 at 100 uM by saturation transfer difference NMR spectroscopy. In short, it runs like this: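 STD NMR at 15 °C in 20 mM bicarbonate in D2O, pH 7.5, with 100 µM ligand and 7 µM pig pancreatic PLA2. Difference of on- and off-resonance irradiation by phase cycling, coadded from 6144 scans.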
Experiment [5] addresses T1, Phospholipase A2. Description: Binding affinity to human pancreatic recombinant 1B PLA2 expressed in Escherichia coli by resonance energy transfer assay in presence of trimethyl-ammonium-diphenylhexatriene. Summed up: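 Aqueous-phase binding measured as bile-salt quenching of the resonance energy transfer signal from the hPLA2–trimethyl-ammonium-diphenylhexatriene complex. Kd was derived from the quenching.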
Target sequence in this assay (P04054 whole entry): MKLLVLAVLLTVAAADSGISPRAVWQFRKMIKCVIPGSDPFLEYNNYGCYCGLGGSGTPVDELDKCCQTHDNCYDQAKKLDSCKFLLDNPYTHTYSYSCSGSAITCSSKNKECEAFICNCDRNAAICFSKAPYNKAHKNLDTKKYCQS

The target in experiment [6] is T1, Phospholipase A2.
Target sequence in this assay (P04054 23-148 limits assumed): as the sequence (P04054 23-148 limits assumed) above

The source made the active and inactive calls. No cut-off for these calls is given here.

Turning to `CC1=C\C/C=C(\C)CC/C=C(\C)CC[C@](O)(C(C)C)/C=C\1`, the Ki(app) (mole fraction) on Phospholipase A2 [1] was determined as 0.00325. On Phospholipase A2 [2], the Activity entry is “Dose-dependent effect”. At Phospholipase A2 [3], the result was inactive.
`C[C@H](CCC(=O)NCCS(=O)(=O)O)[C@H]1CC[C@H]2[C@@H]3CC[C@@H]4C[C@H](O)CC[C@]4(C)[C@H]3C[C@H](O)[C@]12C`: the result on Phospholipase A2 [4] was Active.
As for `C[C@H](CCC(=O)O)[C@H]1CC[C@H]2[C@@H]3[C@H](O)C[C@@H]4C[C@H](O)CC[C@]4(C)[C@H]3CC[C@]12C`, the result at Phospholipase A2 [4] and in the experiment listed under Sus scrofa was Active.
Consider `C[C@H](CCC(=O)O)[C@H]1CC[C@H]2[C@@H]3[C@H](O)C[C@@H]4C[C@H](O)CC[C@]4(C)[C@H]3C[C@H](O)[C@]12C` [CHOLIC ACID], for which the Kd on Phospholipase A2 [5] is over 150 µM. Besides, the outcome at Phospholipase A2 [4] and in the experiment listed under Sus scrofa was Active.
For `C[C@H](CCC(=O)NCCS(=O)(=O)O)[C@H]1CC[C@H]2[C@@H]3[C@@H](O)C[C@@H]4C[C@H](O)CC[C@]4(C)[C@H]3CC[C@]12C` [TAURURSODIOL], the Kd at Phospholipase A2 [5] came out at 10 µM. Also, the Ki(app) (mole fraction) on Phospholipase A2 [6] is 0.005; on Phospholipase A2 [1], 0.000306. In addition, on Phospholipase A2 [2], the Activity result is “Dose-dependent effect”.

Values taken from ChEMBL document CHEMBL1151805, “Effect of guggulsterone and cembranoids of Commiphora mukul on pancreatic phospholipase A(2): role in hypocholesterolemia” (J Nat Prod, 2009).
